Test results from PubChem BioAssay AID719 (SRMLSC, 2007).
The whole screen tested about 85,000 compounds, of which about 940 (1.1%) were called active.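 Rule for the calls: active = viability at or below 50% in the single dose screen; inactive = viability above 50%.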 For the sample, actives were picked, then their nearest neighbours and some compounds at random.

Assay: antiproliferative effect on LL 47 fibroblasts – human, LL 47 cells, CellTiter-Glo luminescence, primary screen (AID 719);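 note: compound exposure lasted 72 h before the ATP readout; 100% = median luminescence of untreated cell-only wells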
Conditions: LL 47 human lung fibroblast viability, ATP luminescence; at 10 µM; active compounds read low
Method in brief: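 Assay system: human lung fibroblast line LL 47, low passage. Input: 1,150 fibroblasts seeded per well. Times: overnight cell rest, 72 h compound treatment at 37 °C. Evaluation: % viability of median cell-only signal. Technique: luminescent ATP detection, CellTiter-Glo. Control set: cell-only wells, no compound.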

Compound	viability
Cc1nc(Nc2ccc3c(c2)OCCO3)c2nnn(Cc3ccccc3Cl)c2n1	98.4% (inactive)
OC(CN=c1sc2ccccc2n1CC(O)COc1ccccc1)COc1ccccc1 (configuration not stated)	86% (inactive)
COc1ccc(C2=CC(c3cccc(OC)c3)n3nnnc3N2)cc1 (configuration not stated)	86.1% (inactive)
CCOc1ccc(NC(=O)C2CCCN(C(=O)Nc3ccccc3)C2)cc1 (configuration not stated)	105% (inactive)
CCNc1nc(NC(C)C)nc(OCCOC(=O)c2ccccc2)n1	108% (inactive)
CCn1c(/C=C/c2ccc([N+](=O)[O-])o2)nc2ccccc2c1=O	9.18% (active)
CCC(C(=O)NCc1ccc(OC)cc1)n1nc(C)n2c(cc3occc32)c1=O (configuration not stated)	95.5% (inactive)
C=CCn1c(SCc2c(C)noc2C)nc2sc3c(c2c1=O)CCC(C)C3 (configuration not stated)	47.2% (active)
CC1=CC(C)(C)Nc2ccc(OC(=O)C(Cc3ccccc3)N3C(=O)C4CCCCC4C3=O)cc21 (configuration not stated)	94.3% (inactive)
CC1(C)NC(=O)N(CCCCSc2ccc(Cl)cc2)C1=O	95% (inactive)
COc1ccccc1-c1nc(C#N)c(N2CCC(C(N)=O)CC2)o1	89.3% (inactive)
COC(=O)C(NC(C)=O)(Nc1nc2c(s1)CCCC2)C(F)(F)F (configuration not stated)	103% (inactive)
CCOc1cc(NC(=O)c2cnccn2)c(OCC)cc1NC(=O)c1ccc(C)cc1	97.9% (inactive)
Cn1c2ccccc2c2c(C(=O)N3CCN(c4ccc(F)cc4)CC3)cn(C3CCCC3)c(=O)c21	85.9% (inactive)
O=C(CCS(=O)(=O)c1ccccc1)Nc1nc2c(s1)CCCC2	47.7% (active)
Cc1cc(=O)oc2cc(NC(=O)C3CC(=O)N(Cc4ccccc4)C3)ccc12 (configuration not stated)	103% (inactive)
CCOc1ccc(Nc2oc(Cc3ccccc3)nc2C#N)cc1	99.8% (inactive)
Cc1cc(NC(=O)CSc2nc(C(C)C)nc3sc4c(c23)CCC(C)C4)no1 (configuration not stated)	10.9% (active)
CC(C)CNC(=O)CC(c1ccccc1)c1c(O)ccc2ccccc12 (configuration not stated)	94.7% (inactive)
COc1ccccc1NC1=NC2(CCCC2)N=C(N)N1	93% (inactive)
CCOc1cc(NC(=O)c2ccco2)c(OCC)cc1NC(=O)COc1ccccc1	99.7% (inactive)
Cc1ccccc1CSCCNC(=O)c1ccc(Cl)c(S(=O)(=O)N2CCOCC2)c1	97.8% (inactive)
Oc1c(Cl)cc(Cl)c(Cl)c1Cc1c(O)c(Cl)cc(Cl)c1Cl	46.4% (active)
c1ccc(-c2nc(NCc3ccco3)c3ccccc3n2)cc1	95.9% (inactive)
CCCc1nc(NCc2ccc3c(c2)OCO3)c2nnn(Cc3ccccc3Cl)c2n1	23.2% (active)
COC(=O)c1sc(NC(=O)c2ccc(OC)cc2OC)nc1C	91.9% (inactive)
CCOc1ccc(-n2c(N)c(C(=O)NCC3CCCO3)sc2=S)cc1 (configuration not stated)	101% (inactive)
